Format in all cases: functional
Experiment [1] concerns Mus musculus. The experiment in a line: Compound was tested for the effect on the survival time of the mice bearing P388 leukemia at dose 40 mg/kg. In outline:
(§1)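 Ascites cells were taken from donor CDF₁ mice with 7-day growths, spun, diluted 10-fold in isotonic saline and set to 10⁷ cells/mL. About 10⁶ cells were given ip per mouse. Drug was homogenized in 20% aqueous Tween 80, made up in saline, and given ip once daily for 6 days from 24 h after implant. Vehicle controls were included. Read-out was survival time, as T/C × 100, with % weight change as toxicity.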

In experiment [2] the test system is Mus musculus. The experiment in a line: Compound was tested for the effect on the survival time of the mice bearing P388 leukemia at dose 60 mg/kg. The method, boiled down:
as §1

The subject of experiment [3] is Mus musculus. The experiment in a line: Compound was tested for the effect on the survival time of the mice bearing P388 leukemia at dose 80 mg/kg. The method, boiled down:
as §1

Experiment [4] relates to Mus musculus. As to the kind of experiment: Compound was tested for the effect on the survival time of the mice bearing P388 leukemia at dose 40 mg/kg; ratio of survival time of treated and control. The method, boiled down: as §1
Experiment [5] deals with Mus musculus. As to the kind of experiment: Compound was tested for the effect on the survival time of the mice bearing P388 leukemia at dose 60 mg/kg; ratio of survival time of treated and control. The method, boiled down: as §1
The subject of experiment [6] is Mus musculus. As to the kind of experiment: Compound was tested for the effect on the survival time of the mice bearing P388 leukemia at dose 80 mg/kg; ratio of survival time of treated and control. In outline: as §1
Experiment [7] deals with Mus musculus. The experiment in a line: Compound was tested for the effect on the survival time of the mice bearing P388 leukemia at dose 100 mg/kg. The method, boiled down:
as §1

The subject of experiment [8] is Mus musculus. The experiment in a line: Compound was tested for the effect on the survival time of the mice bearing P388 leukemia at dose 20 mg/kg. The method, boiled down: as §1
The subject of experiment [9] is Mus musculus. The experiment in a line: Compound was tested for the effect on the survival time of the mice bearing P388 leukemia at dose 200 mg/kg. In outline: as §1
The subject of experiment [10] is Mus musculus. As to the kind of experiment: Compound was tested for the effect on the survival time of the mice bearing Sarcoma 180 ascites at dose of 10 mg/kg. In outline: as §1
The subject of experiment [11] is Mus musculus. As to the kind of experiment: Compound was tested for the effect on the survival time of the mice bearing Sarcoma 180 ascites at dose of 20 mg/kg. The method, boiled down:
as §1

Experiment [12] has as its system Mus musculus. As to the kind of experiment: Compound was tested for the effect on the survival time of the mice bearing Sarcoma 180 ascites at dose of 40 mg/kg. In outline: as §1
The subject of experiment [13] is Mus musculus. As to the kind of experiment: Compound was tested for the effect on the survival time of the mice bearing P388 leukemia at dose 100 mg/kg; ratio of survival time of treated and control. In outline: as §1
Experiment [14] relates to Mus musculus. The experiment in a line: Compound was tested for the effect on the survival time of the mice bearing P388 leukemia at dose 20 mg/kg; ratio of survival time of treated and control. In outline: as §1
For experiment [15], the system named is Mus musculus. As to the kind of experiment: Compound was tested for the effect on the survival time of the mice bearing P388 leukemia at dose 200 mg/kg; ratio of survival time of treated and control. The method, boiled down:
as §1

For experiment [16], the system named is Mus musculus. As to the kind of experiment: Compound was tested for the effect on the survival time of the mice bearing Sarcoma 180 ascites at dose of 10 mg/kg; ratio of survival time of treated and control. The method, boiled down:
as §1

Experiment [17] has as its system Mus musculus. The experiment in a line: Compound was tested for the effect on the survival time of the mice bearing Sarcoma 180 ascites at dose of 20 mg/kg; ratio of survival time of treated and control. In outline: as §1
The test system of experiment [18] is Mus musculus. The experiment in a line: Compound was tested for the effect on the survival time of the mice bearing Sarcoma 180 ascites at dose of 40 mg/kg; ratio of survival time of treated and control. The method, boiled down:
as §1

Experiment [19] has as its system Mus musculus. The experiment in a line: Compound was tested for the effect on the survival time of the mice bearing P388 leukemia at dose 50 mg/kg. In outline:
as §1

Experiment [20] has as its system Mus musculus. The experiment in a line: Compound was tested for the effect on the survival time of the mice bearing P388 leukemia at dose 25 mg/kg; ratio of survival time of treated and control. The method, boiled down: as §1
Experiment [21] relates to Mus musculus. The experiment in a line: Compound was tested for the effect on the survival time of the mice bearing P388 leukemia at dose 50 mg/kg; ratio of survival time of treated and control. In outline:
as §1

Experiment [22] deals with Mus musculus. As to the kind of experiment: Compound was tested for the effect on the survival time of the mice bearing P388 leukemia at dose 25 mg/kg. The method, boiled down: as §1

Regarding `O=C(Cc1ccc([N+](=O)[O-])cc1)On1cc(F)c(=O)n(OC(=O)Cc2ccc([N+](=O)[O-])cc2)c1=O`, the Change in weight in the experiment on Mus musculus [1] is recorded as -2.7%; in the experiment on Mus musculus [2], -5.5%; in the experiment on Mus musculus [3], -7.4%. For the same compound, the T/C was 136 in the experiment on Mus musculus [4], 149 with Mus musculus [5] and 158 with Mus musculus [6].

Regarding `O=C(Cc1ccc([N+](=O)[O-])cc1)On1c(=O)[nH]cc(F)c1=O`, the Change in weight was -11.6% in the experiment with Mus musculus [7]; 5.6% in the experiment on Mus musculus [8]; -10.7% in the experiment with Mus musculus [9]; 0% in the experiment with Mus musculus [1]; -2.9% in the experiment on Mus musculus [2]; -5.8% with Mus musculus [3]. For the same compound, the Change in weight in the experiment with Mus musculus [10] is given as 9.6%; in the experiment on Mus musculus [11], 2.7%; in the experiment on Mus musculus [12], -7.6%. In addition, the T/C with Mus musculus [13] turned out to be 158; in the experiment on Mus musculus [14], 165; in the experiment on Mus musculus [15] it was 64; in the experiment with Mus musculus [4] it was 190; with Mus musculus [5], 196; in the experiment with Mus musculus [6] it was 212. For the same compound, the results for the T/C in the experiment with Mus musculus [16], in the experiment with Mus musculus [17] and in the experiment with Mus musculus [18] were 159, 124 and 332, respectively.

Regarding `O=c1[nH]c(=O)n(C2CCCO2)cc1F` (stereo not drawn) [TEGAFUR], the Change in weight in the experiment on Mus musculus [2] was determined as 12.2%. The T/C in the experiment on Mus musculus [5] was 100.

Turning to `O=c1c(F)cn(C2CCCO2)c(=O)n1Cc1ccccc1[N+](=O)[O-]` (stereo not drawn), the Change in weight amounted to 13.7% in the experiment on Mus musculus [7], 7.8% in the experiment with Mus musculus [19] and 10.3% with Mus musculus [22]. Further, the T/C in the experiment on Mus musculus [13] stood at 96; with Mus musculus [20], 90; in the experiment on Mus musculus [21], 96.

For the compound `O=c1c(F)cn(Cc2ccccc2[N+](=O)[O-])c(=O)n1Cc1ccccc1[N+](=O)[O-]`, the Change in weight is recorded as 22.4% in the experiment with Mus musculus [7], 15% in the experiment on Mus musculus [19] and 17.8% in the experiment with Mus musculus [22]. The T/C in the experiment with Mus musculus [13] amounted to 86; with Mus musculus [20], 90; in the experiment on Mus musculus [21], 88.

With `O=c1[nH]cc(F)c(=O)[nH]1` [FLUOROURACIL], the results for the Change in weight with Mus musculus [8] and in the experiment on Mus musculus [11] were -12.5% and -3.4%, respectively. The T/C with Mus musculus [14] amounted to 185; in the experiment with Mus musculus [17], 277.

Regarding `O=c1[nH]c(=O)n(Cc2ccccc2[N+](=O)[O-])cc1F`, the Change in weight with Mus musculus [7] came out at 20.8%; in the experiment with Mus musculus [19], 10%; with Mus musculus [22], 13.3%. The T/C with Mus musculus [13] is reported as 88; in the experiment with Mus musculus [20], 90; in the experiment with Mus musculus [21], 92.

The record behind these values is ChEMBL document CHEMBL1123214, “(o- and p-Nitrobenzyloxycarbonyl)-5-fluorouracil derivatives as potential conjugated bioreductive alkylating agents” (1986).
